The source made the active and inactive calls.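 Rule for the calls, unless noted: active = fluorescence slope higher than the sample average by over 3 SD (cut at about -0.22 in these data, passing the limit was not always enough); inactive = the rest.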
Key:
[1] = inhibitors of TNFa-induced NFkB p65 translocation, primary screen, imaging, HUVEC, MLSMR starter and 10KST1 sets (AID 438;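 active = inhibition above 20% together with a positive visual image hit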;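 note: compound added about 3h40 before a 20 min TNFalpha stimulation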;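 for inhibition: signal is the nuclear over cytoplasmic p65 intensity ratio per well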); conditions: HUVEC TNFa-induced p65 nuclear translocation; cell count: measured here: nuclei count (cytotoxicity indicator), at 2.08 µM; inhibition: at 2 µM, stronger effect = higher value, 0% TNFa-plus-vehicle, 100% no-TNFa wells
[2] = reduction of polyQ htt aggregates in cells – imaging, exon1htt(103Q)mCFP cells, high-content imaging, primary screen (AID 483;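 active = visual image review flags a hit and inhibition of aggregation exceeds 20%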;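 note: compound exposure lasted 3 days before fixation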;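 for nuclei count: percent of the per-plate median nuclei count of sample wells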); conditions: exon1htt(103Q)mCFP cell line, aggregate imaging, at 2 µM; inhibition of aggregation: stronger effect = higher value; nuclei count: measured here: cell count, toxicity
[3] = endothelial E-selectin expression blockers – imaging, HUVEC, immunofluorescence, MLSMR starter and 10KST1 sets, primary screen (AID 487;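 active = visually confirmed hit in the image check and inhibition above 20%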;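 for inhibition: signal is fraction of cell area covered by stained E-selectin grains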;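 for nuclei count: 100% = median nuclei count of all wells on the same plate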); conditions: HUVEC TNFalpha-induced E-selectin immunofluorescence imaging, at 2 µM; inhibition: stronger effect = higher value; nuclei count: measured here: cell number, toxicity
[4] = molecular target: Voltage-gated potassium channel subunit beta-2 (Rattus norvegicus) (UniProt P62483); test: inhibitors of rat Kvbeta2 reductase activity – biochemical, NADPH fluorescence, primary screen (AID 622); conditions: recombinant KvBeta, 4-cyanobenzaldehyde reduction, at 10 µM, stronger effect = higher value;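 note: slope of raw intensity against log time taken from 70 to 1610 s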
Voltage-gated potassium channel subunit beta-2 (Rattus norvegicus), sequence (P62483 whole entry, looked up): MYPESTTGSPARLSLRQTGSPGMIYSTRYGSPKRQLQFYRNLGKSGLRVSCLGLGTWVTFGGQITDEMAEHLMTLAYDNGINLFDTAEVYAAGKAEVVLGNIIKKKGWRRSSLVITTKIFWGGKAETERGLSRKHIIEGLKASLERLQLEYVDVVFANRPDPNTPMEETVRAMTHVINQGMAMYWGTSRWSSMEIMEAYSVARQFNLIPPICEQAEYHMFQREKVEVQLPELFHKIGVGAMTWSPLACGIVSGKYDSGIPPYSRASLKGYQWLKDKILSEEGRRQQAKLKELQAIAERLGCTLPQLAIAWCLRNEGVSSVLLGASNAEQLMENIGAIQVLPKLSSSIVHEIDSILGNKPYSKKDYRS

[5] = molecular target: Voltage-gated potassium channel subunit beta-2 (Rattus norvegicus) (UniProt P62483); test: enhancers of rat Kvbeta2 NADPH turnover – biochemical, NADPH fluorescence, primary screen (AID 623;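 active = NADPH fluorescence slope more negative than the mean of all samples by about 3 SD, 99.7% confidence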;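 note: fluorescence intensity change per second fitted from 20 to 320 s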); conditions: Recombinant KvBeta, NADPH fluorescence decrease slope, 10 min; at 10 µM; stronger effect = lower value
[6] = molecular target: Muscarinic acetylcholine receptor M4 (Homo sapiens) (UniProt P08173); test: M4-linked GIRK flux change, two-sided – cell-based, HEK293 M4/GIRK, thallium flux, BTC-AM, M4 allosteric agonist project, primary screen (AID 625;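 active = fluorescence slope after compound addition differing from the mean of all tested samples at 99.7% confidence, mostly higher but some lower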;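 note: thallium influx through GIRK channels coupled to M4 in HEK293 cells with BTC-AM dye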); conditions: at 10 µM, actives lie on both sides
Muscarinic acetylcholine receptor M4 (Homo sapiens), sequence (P08173 whole entry, looked up): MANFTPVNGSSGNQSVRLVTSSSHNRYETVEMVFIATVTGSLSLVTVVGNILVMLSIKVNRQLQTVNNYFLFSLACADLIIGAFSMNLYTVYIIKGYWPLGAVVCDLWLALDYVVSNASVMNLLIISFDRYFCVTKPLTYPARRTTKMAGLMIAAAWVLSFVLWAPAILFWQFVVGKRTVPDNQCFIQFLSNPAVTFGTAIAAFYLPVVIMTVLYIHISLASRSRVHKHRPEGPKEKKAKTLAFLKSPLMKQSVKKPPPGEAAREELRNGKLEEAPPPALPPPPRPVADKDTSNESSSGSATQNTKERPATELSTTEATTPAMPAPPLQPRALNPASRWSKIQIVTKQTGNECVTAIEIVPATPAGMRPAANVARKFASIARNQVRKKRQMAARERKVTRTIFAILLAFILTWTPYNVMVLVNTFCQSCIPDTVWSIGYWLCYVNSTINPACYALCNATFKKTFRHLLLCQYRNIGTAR
Summary of the method: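 Material: M4/GIRK1/GIRK2 stable HEK293 cell line. Medium: pH 7.3 thallium assay buffer. Dosing: single compound concentration, 10 µM final. Schedule: 1 h dye loading, 2 min kinetic read. Measured by: kinetic fluorescence with BTC-AM dye. Read-out: post-addition slope, 15–24 s, of baseline-normalized fluorescence. Benchmarks: carbachol and DMSO controls.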

[7] = blockers of RIG-like receptor reporter activation – cell-based, Sendai virus stimulus, luciferase, 10K MLSCN set, TLR/RLR signaling modifier project, primary screen (AID 602276;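 active = inhibition at or above 50% at 10 µM; inactive = inhibition below 50%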;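 note: firefly luciferase from ISG56 promoter only with Renilla not read in this screen; 0% = Sendai virus plus DMSO and 100% = medium plus DMSO without virus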); conditions: HEK293 RL24 IRF3 luciferase reporter, at 10 µM, stronger effect = higher value
[8] = TLR3 IRF3 reporter activation blockers – cell-based, poly I:C stimulus, luciferase, 10K MLSCN set, primary screen (AID 602277;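 active = inhibition of the reporter signal at or above 50%; inactive = inhibition below 50%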); conditions: HEK293-TLR3 RL24 IRF3 luciferase reporter, at 10 µM, stronger effect = higher value
[9] = molecular target: Alpha-2C adrenergic receptor (Homo sapiens) (UniProt P18825); test: compounds altering alpha2C-coupled GIRK flux – cell-based, HEK293 alpha2C/GIRK1/2, thallium flux, primary screen (AID 624;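 active = fluorescence slope after compound addition differing from the mean of all screened samples at 99.7% confidence, in either direction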;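 note: slope of fluorescence ratio to pre-addition baseline per second over 15 to 24 s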); conditions: thallium flux BTC fluorescence, at 10 µM, actives lie on both sides
Alpha-2C adrenergic receptor (Homo sapiens), sequence (P18825 whole entry, looked up): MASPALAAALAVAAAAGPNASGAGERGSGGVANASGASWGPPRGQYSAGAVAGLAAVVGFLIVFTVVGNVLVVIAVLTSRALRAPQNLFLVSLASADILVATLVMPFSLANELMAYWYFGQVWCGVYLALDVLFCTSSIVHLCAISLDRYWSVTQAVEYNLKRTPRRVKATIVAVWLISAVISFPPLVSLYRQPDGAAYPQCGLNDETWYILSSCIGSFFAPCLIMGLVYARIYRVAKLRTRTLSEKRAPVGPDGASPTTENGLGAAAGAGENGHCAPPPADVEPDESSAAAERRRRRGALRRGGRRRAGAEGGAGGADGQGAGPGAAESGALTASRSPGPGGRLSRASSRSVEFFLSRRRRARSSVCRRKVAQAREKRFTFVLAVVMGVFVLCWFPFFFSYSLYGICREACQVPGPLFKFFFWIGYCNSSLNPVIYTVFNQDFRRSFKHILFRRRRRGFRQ

[10] = inhibitors of larval lipid processing in zebrafish, primary screen, whole organism, PED6 fluorescence, gall bladder and intestine (AID 686;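 active = a full or partial loss of lipid-probe fluorescence in the fish gall bladder, intestine or both, judged by eye; inactive = no fluorescence loss, or compound toxic to the fish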;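 note: larvae 5 to 7 days old with five fish per well; signal comes from phospholipase A2 cleavage of quenched PED6 carried via bile; overnight exposure to compound and PED6 before scoring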); conditions: Zebrafish larvae PED6 lipid processing, fluorescence scoring; screened at 20 µM (by protocol)
Summary of the method: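 System: live zebrafish larvae aged 5-7 days, whole organism; measure: graded gall bladder and intestinal fluorescence inhibition per well; incubation: overnight exposure; reagent: ingested quenched lipid PED6 at 100 nM; signal: By-eye fluorescence microscopy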

SMILES	cell count [1]	inhibition [1]	inhibition of aggregation [2]	nuclei count [2] [%]	inhibition [3]	nuclei count [3] [%]	fluorescence slope [4]	NADPH fluorescence slope [5]	fluorescence slope [6]	inhibition [7]	inhibition [8]	slope [9]	outcome [10]
COc1cc(C2c3c(oc4c(C)cc(C)cc4c3=O)C(=O)N2Cc2cccnc2)cc(OC)c1OC (stereo not given)	632	0.3% (inactive)	7.3% (inactive)	106	-4.3% (inactive)	97.5	-0.552 (inactive)	1.8e-05 (inactive)	0.0049 (inactive)	-24.2% (inactive)	3.14% (inactive)	–	–
CC(=O)N1CCC2(CC1)CC(=O)c1cc(OCC(=O)NCc3ccc(C)cc3)ccc1O2	314	-4.7% (inactive)	2.5% (inactive)	78.3	-5% (inactive)	119	-0.0682 (inactive)	-3.2e-06 (inactive)	0.00521 (inactive)	6.64% (inactive)	5.97% (inactive)	–	–
COc1ccc2c(c1)CCc1c(C(=O)NCc3cccnc3)noc1-2	358	5.4% (inactive)	-6.5% (inactive)	103	-85.6% (inactive)	89.1	-0.462 (inactive)	-0.000203 (inactive)	0.00462 (inactive)	-37.2% (inactive)	-67.9% (inactive)	–	–
Cc1csc(NC(=O)Nc2cccc(Cl)c2)n1	506	1.8% (inactive)	-3.3% (inactive)	97.5	-98.3% (inactive)	113	-0.373 (inactive)	-3.7e-05 (inactive)	–	-37.7% (inactive)	-119% (inactive)	0.00525 (inactive)	active; weak signal in gallbladder only
N#Cc1c(/N=C/c2ccco2)sc2c1CCC2	657	11.9% (inactive)	0.6% (inactive)	105	-12.4% (inactive)	104	-0.507 (inactive)	-0.000202 (inactive)	0.00356 (inactive)	-16.4% (inactive)	-42.7% (inactive)	–	–
CCOC(=O)N1CCN(S(=O)(=O)c2cc(C)c(C)cc2C)CC1	373	2.8% (inactive)	-7.2% (inactive)	99.3	-69.5% (inactive)	137	-0.459 (inactive)	-1.8e-05 (inactive)	0.00447 (inactive)	13.4% (inactive)	20.2% (inactive)	–	–
Nc1nonc1C(=O)NCCNCc1cc(Br)ccc1OCc1ccccc1F	422	-2.4% (inactive)	18.5% (inactive)	89.6	-4.2% (inactive)	123	-0.574 (inactive)	-3.2e-05 (inactive)	0.00396 (inactive)	-2.45% (inactive)	-30.4% (inactive)	–	–
Cc1ccc(OCC(O)Cn2c(NCCc3ccccc3)nc3c2c(=O)[nH]c(=O)n3C)cc1 (stereo not given)	421	-1.8% (inactive)	-12.3% (inactive)	107	-5.4% (inactive)	113	-0.444 (inactive)	5.3e-06 (inactive)	–	-0.0675% (inactive)	1.64% (inactive)	0.00534 (inactive)	inactive
COc1cccc(OCC(O)CN2CCN(CCO)CC2)c1 (stereo not given)	383	-1% (inactive)	-24.6% (inactive)	105	-46.4% (inactive)	102	-0.475 (inactive)	-0.000292 (inactive)	0.00352 (inactive)	8.25% (inactive)	13.5% (inactive)	–	–
COC(=O)c1ccc(CSc2nc(-c3ccc(OC)cc3)nc3c2c(=O)n(C)c(=O)n3C)o1	487	8.9% (inactive)	-0.5% (inactive)	89.2	-5.9% (inactive)	103	-0.409 (inactive)	0.000102 (inactive)	0.00884 (inactive)	24% (inactive)	30.6% (inactive)	–	–
CCN(CC(=O)Nc1ccc2c(c1)OCCO2)Cc1cc(=O)oc2cc(C)c(C)cc12	337	-9.6% (inactive)	8.8% (inactive)	96.4	-2.6% (inactive)	119	-0.474 (inactive)	-3.1e-05 (inactive)	–	25.7% (inactive)	16.9% (inactive)	0.00545 (inactive)	inactive
O=C(CCCCC(=O)NCc1cccs1)NCc1cccs1	681	-12.6% (inactive)	-3.7% (inactive)	110	0.6% (inactive)	88.9	-0.571 (inactive)	3.2e-05 (inactive)	0.00493 (inactive)	-6.61% (inactive)	0.312% (inactive)	–	–
O=C(CCC(=O)OCCCC(F)(F)C(F)(F)F)NC1CCCCC1	424	4% (inactive)	5.5% (inactive)	108	-37.5% (inactive)	122	-0.53 (inactive)	-4e-05 (inactive)	0.00556 (inactive)	13.9% (inactive)	16.1% (inactive)	–	–
Nn1c(SCC(=O)Nc2ccccc2)nnc1-c1cccnc1	502	-4.8% (inactive)	11% (inactive)	126	7% (inactive)	118	-0.363 (inactive)	-3.7e-05 (inactive)	–	-6.03% (inactive)	-3.73% (inactive)	0.00741 (inactive)	inactive
CC(c1ccco1)N(C(=O)c1ccc(S(=O)(=O)N2CCCCC2)cc1)c1ccccn1 (stereo not given)	265	18.1% (inactive)	13.8% (inactive)	109	-32.7% (inactive)	105	-0.506 (inactive)	-0.000211 (active)	0.0101 (inactive)	6.94% (inactive)	8.51% (inactive)	–	–
CCOc1cc(C)c(C(C)C)cc1S(=O)(=O)N1CCN(C)CC1	775	-2.4% (inactive)	19% (inactive)	93.4	-3% (inactive)	112	-0.475 (inactive)	1.9e-05 (inactive)	0.00438 (inactive)	-9.48% (inactive)	-5.37% (inactive)	–	–
COC(=O)C1CCN(C(=O)CSc2nnc(-c3ccncc3)o2)CC1	682	-6.4% (inactive)	22.4% (inactive)	59.8	-9.5% (inactive)	109	-0.57 (inactive)	-5.5e-05 (inactive)	0.0106 (inactive)	-9.36% (inactive)	-15.6% (inactive)	–	–
COc1ccc2c(c1)Sc1ccccc1N2CCN(C)C	676	-8.8% (inactive)	2.5% (inactive)	117	-11.3% (inactive)	103	-0.573 (inactive)	-2.9e-05 (inactive)	0.00495 (inactive)	8.63% (inactive)	14.5% (inactive)	–	–
O=C(CSCc1n[nH]c(=O)[nH]1)NCCOc1cccc(Oc2ccccc2)c1	615	-13% (inactive)	8.5% (inactive)	77.7	-16.1% (inactive)	105	-0.417 (inactive)	-6.7e-05 (inactive)	–	-14.2% (inactive)	2.61% (inactive)	0.00545 (inactive)	inactive
CC(=O)c1cc(C#N)c(SCC(=O)OC(C)C)nc1C	464	-5.3% (inactive)	-14.7% (inactive)	118	-22.4% (inactive)	121	-0.26 (inactive)	-2.7e-05 (inactive)	0.00594 (inactive)	9.07% (inactive)	-11% (inactive)	–	–
Cc1csc2nc3ccccc3c(=O)n12	270	3.9% (inactive)	-14.2% (inactive)	97.6	-48% (inactive)	119	-0.579 (inactive)	-1.2e-05 (inactive)	0.00358 (inactive)	4.9% (inactive)	-6.37% (inactive)	–	–
CCC(Sc1ccc2nnc(-c3ccc(F)cc3)n2n1)C(=O)OC (stereo not given)	562	-16.6% (inactive)	25.1% (inactive)	117	-73.4% (inactive)	117	-0.185 (inactive)	-7e-06 (inactive)	0.00751 (inactive)	17.3% (inactive)	19.1% (inactive)	–	–
COC(=O)C(C)C1Sc2ccccc2NC1=O (stereo not given)	306	3.6% (inactive)	-4.9% (inactive)	89.5	-37.7% (inactive)	131	-0.28 (inactive)	-5.2e-05 (inactive)	0.00684 (inactive)	12.5% (inactive)	-8.12% (inactive)	–	–
CC(=O)Nc1nc(-c2ccccc2)nc(C)c1C(C)=O	366	8% (inactive)	15% (inactive)	88.5	32.4% (inactive)	87.6	-0.572 (inactive)	2e-05 (inactive)	0.0072 (inactive)	-8.51% (inactive)	2.89% (inactive)	–	–
CCCC1(C(=O)OCC)NC(c2ccc(N(C)C)cc2)C2C(=O)N(c3ccccc3)C(=O)C21 (stereo not given)	468	-0.5% (inactive)	4.8% (inactive)	92.4	-15.1% (inactive)	95	-0.465 (inactive)	-6.2e-05 (inactive)	0.0068 (inactive)	8.02% (inactive)	20.7% (inactive)	–	–
